# High-throughput results from PubChem.
# TRPC6 act: activators of mouse TRPC6 channel. Q61143. HEK293-TRPC6 membrane potential dye fluorescence; hits give high values. B-score at 10 µM. 310,000 tested, 0.13% active. AID 2550;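 active = B-score of the integrated fluorescence ratio above library mean plus 3 SD, and starting fluorescence ratio within library mean plus 5 SD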;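 also: higher score means more depolarization so channel activation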
# TRPC4 agonist: TRPC4 (mouse) channel activation; B-score at 10 µM; HEK293 TRPC4beta/mu-opioid, Fluo4 calcium fluorescence; hits give high values; 310,000 tested, 0.49% active; Q9QUQ5;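 active = B-score above 5 SD of library B-scores, and initial fluorescence ratio not above library mean plus 5 SD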;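 also: positive B-score marks a calcium rise read as TRPC4 activation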
# Target sequence (Q9QUQ5 whole entry, looked up): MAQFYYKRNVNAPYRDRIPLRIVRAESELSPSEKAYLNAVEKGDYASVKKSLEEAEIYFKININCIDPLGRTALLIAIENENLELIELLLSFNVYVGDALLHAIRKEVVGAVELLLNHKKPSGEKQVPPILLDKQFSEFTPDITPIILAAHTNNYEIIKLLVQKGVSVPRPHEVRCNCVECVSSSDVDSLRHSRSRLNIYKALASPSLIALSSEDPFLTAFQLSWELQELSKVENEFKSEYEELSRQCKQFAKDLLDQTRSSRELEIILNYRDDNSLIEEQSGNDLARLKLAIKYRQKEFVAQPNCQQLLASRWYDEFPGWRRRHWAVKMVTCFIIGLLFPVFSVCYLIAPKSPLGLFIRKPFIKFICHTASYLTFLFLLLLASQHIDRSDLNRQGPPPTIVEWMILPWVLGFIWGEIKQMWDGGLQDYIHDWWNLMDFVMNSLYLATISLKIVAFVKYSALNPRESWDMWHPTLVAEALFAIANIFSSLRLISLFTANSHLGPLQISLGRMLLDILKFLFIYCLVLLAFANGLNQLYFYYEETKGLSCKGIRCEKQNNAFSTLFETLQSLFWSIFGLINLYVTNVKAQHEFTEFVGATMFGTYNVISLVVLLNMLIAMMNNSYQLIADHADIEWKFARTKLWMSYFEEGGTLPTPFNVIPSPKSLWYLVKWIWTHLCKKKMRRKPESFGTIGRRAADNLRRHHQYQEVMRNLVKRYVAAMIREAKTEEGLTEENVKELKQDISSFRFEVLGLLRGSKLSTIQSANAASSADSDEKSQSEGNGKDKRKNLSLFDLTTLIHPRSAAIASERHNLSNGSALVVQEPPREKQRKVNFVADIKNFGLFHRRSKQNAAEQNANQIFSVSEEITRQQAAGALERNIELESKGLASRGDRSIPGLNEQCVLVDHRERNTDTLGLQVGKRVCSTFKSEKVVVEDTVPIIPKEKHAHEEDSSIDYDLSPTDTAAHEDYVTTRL
#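 System – HEK293 cells stably co-expressing mouse TRPC4beta and mu-opioid receptor · Signal – Fluo4 calcium-sensitive dye fluorescence, kinetic, 1 Hz baseline · Benchmarks – buffer (low) and maximal DAMGO (high) · Read-out – B score of integrated fluorescence ratio per well · Incubation – dye loading 45 min room temperature, 110 s kinetic read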
# TRPC6 inh: mouse TRPC6 channel inhibition; B-score at 10 µM; Q61143; AID 2553; HEK293-TRPC6, membrane potential dye, ACh-evoked depolarization; hits give low values; 310,000 tested, 1.1% active;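 active = B-score under library mean minus 3 SD, initial fluorescence not abnormally high, positive integrated signal ratio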;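 also: B-score derived from integrated fluorescence ratio over the kinetic read; more negative B-score means stronger inhibition of depolarization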
# TRPC4 inh: blocks the mouse TRPC4 cation channel; Q9QUQ5; HEK293 TRPC4beta/mu-opioid, DAMGO-evoked Fluo4 calcium flux; hits give low values; B-score at 10 µM; 300,000 tested, 0.39% active;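 active = B-score over 3 SD under the library average, no early fluorescence shift, positive overall ratio signal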
#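 System: stable TRPC4beta/mu-opioid receptor HEK293 cells; Dosing: single-point compound dosing; Measured by: Fluo4 Ca2+ flux fluorescence; Read-out basis: per-well B score of integrated baseline-normalized Fluo4 ratio.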
# TRPC4 potent: allosterically enhances the mouse TRPC4 cation channel; HEK293 TRPC4beta/mu-opioid, DAMGO EC20, Fluo-4 Ca2+ flux; hits give high values; AID 2227; 310,000 tested, 0.42% active; Q9QUQ5; B-score at 10 µM;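 active = B-score of calcium response area above 5 SD of library B-scores, with initial fluorescence ratio within 5 SD of library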;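 also: B-score of integrated fluorescence ratio over time as area under calcium response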
# TRPC4 sel inh 2: second selectivity test of TRPC6 inhibitors: effect on mouse TRPC4. inhibition, % at 10 µM. 920 tested, 42% active. HEK293 TRPC4/MOR, membrane potential dye fluorescence; channel activated by saturating DAMGO dose. shares compounds with TRPC6 inh;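 active = compounds whose fluorescence signal differed from control wells by over 3 SD, either direction, in both duplicate plates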
# TRPC4 spec: mouse TRPC4 off-target activity of TRPC6 inhibitors; shares compounds with TRPC6 inh; HEK293 TRPC4/mu-opioid, membrane potential fluorescence; activity change, negative = inhibition, % at 10 µM; 920 tested, 61% active; AID 2777;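 active = rise or fall in signal beyond 3 SD of buffer-only wells in both replicate plates, either sign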;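 also: integrated kinetic ratio of fluorescence range over baseline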
# HEK293 MPD ctr 2-1: parental HEK293 nonspecific activity of TRPC6 inhibitors, second screen; signal change vs control, % at 10 µM; 920 tested, 31% active; parental HEK293 membrane potential dye fluorescence; maximal acetylcholine challenge after compound addition; shares compounds with TRPC6 inh;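 active = membrane potential signal moving either way by over 3 SD of the maximum-effect control, in both duplicate plates, meaning non-specific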
# HEK293 MPD ctr-1: parental HEK293 nonspecific activity of TRPC6 inhibitors; parental HEK293 membrane potential dye fluorescence; shares compounds with TRPC6 inh; membrane potential signal change, % at 10 µM; 920 tested, 60% active;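 active = membrane potential signal shifting up or down by more than 3 SD of buffer-only wells, on both duplicate plates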
# HEK293 MPD ctr-2: parental HEK293 nonspecific activity of TRPC6 modulators. 2,400 tested, 51% active. membrane potential signal change, % at 10 µM. membrane potential dye fluorescence. shares compounds with TRPC6 inh;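 active = membrane potential signal moves up or down beyond 5 SD from buffer-only wells, on both duplicate plates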
# HEK293 MPD ctr 2-2: second counter-screen for TRPC6 modulators: effect in parental HEK293 cells; inhibition, % at 10 µM; shares compounds with TRPC6 inh; membrane potential dye fluorescence; after compound, maximal acetylcholine stimulation; 2,400 tested, 14% active;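 active = membrane potential signal drops by more than 5 SD from the mean control signal, in both duplicate plates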;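 also: plate controls were acetylcholine ECmax control wells for no effect and buffer only wells for full effect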
# TRPC4/MOR mod: selectivity of TRPC6 modulators against mouse TRPC4; shares compounds with TRPC6 inh; HEK293 TRPC4/mu-opioid, membrane potential fluorescence; percent change from control (negative = decrease, positive = increase), % at 10 µM; 2,400 tested, 69% active;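 active = membrane potential signal moved up or down beyond 5 SD of buffer control wells, in both duplicate plates, actives on both sides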;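 also: plate controls were assay buffer wells for no effect and DAMGO maximal-effect wells for full effect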
# TRPC4 ctr inh 2: mouse TRPC4 off-target activity of TRPC6 modulators, second screen; shares compounds with TRPC6 inh; HEK293 TRPC4/mu-opioid, membrane potential dye fluorescence; stimulated with maximal-effect DAMGO; inhibition, % at 10 µM; 2,400 tested, 55% active;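 active = drop in membrane potential signal beyond 5 SD of the control wells in both duplicate plates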;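 also: TRPC4 counter screen for TRPC6 hits run under conditions tuned for TRPC6 not TRPC4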
# TRPC6 inh conf: confirmation of mouse TRPC6 inhibitors | shares compounds with TRPC6 inh | HEK293-TRPC6, membrane potential dye, ACh-evoked depolarization | inhibition, % at 10 µM | 3,300 tested, 43% active;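 active = fluorescence ratio falls more than 5 SD below the full-stimulation control mean, in both duplicate runs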;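 also: integrated fluorescence ratio of peak minus minimum over baseline after agonist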
# TRPC6 act conf: confirmation of mouse TRPC6 activators | shares compounds with TRPC6 inh | HEK293-TRPC6 membrane potential dye fluorescence, FDSS | activation, % at 10 µM | 2,800 tested, 11% active;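 active = ratio signal rise beyond 5 SD above unstimulated control wells' mean, seen in both duplicate runs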;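 also: plate controls were buffer EC0 wells for no effect and acetylcholine ECmax response for full effect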
# * hit, by the source's call; i = inactive; nt = no result shown. In the library only some 2.3% were active in any assay of this set; here they are far more common.
SMILES,TRPC6 act,TRPC4 agonist,TRPC6 inh,TRPC4 inh,TRPC4 potent,HEK293 MPD ctr-2,HEK293 MPD ctr 2-2,TRPC4/MOR mod,TRPC4 ctr inh 2,TRPC6 inh conf,TRPC6 act conf,others
COc1cc2c(cc1OC)-c1c3c(cc4c1[C@@H](C2)N(C)CC4)OCO3,i,i,-8.03*,i,i,-194.5%*,76.0%*,-35.0%*,52.5%*,56.0%*,i,
NC(=O)Nc1ccc(C(=O)OCC(=O)Nc2ccc(Cl)cc2C(=O)c2ccccc2)cc1,i,i,i,i,i,nt,nt,nt,nt,nt,nt,
CCOc1ccc(N2C(=O)NC(=O)/C(=C/c3cnc(SC)nc3)C2=O)cc1,i,i,i,i,i,nt,nt,nt,nt,nt,nt,
Cc1nonc1OCCNc1ccc([N+](=O)[O-])c2cccnc12,i,i,i,i,i,nt,nt,nt,nt,nt,nt,
Cc1ccc2cc(CNCCc3ccccc3C)c(=O)[nH]c2c1,i,i,-5.12*,i,i,i,i,i,77.5%*,45.5%*,i,
Cc1cccc(CCNCc2cc3cc(C)cc(C)c3[nH]c2=O)c1,i,i,-5.92*,i,i,i,65.0%*,-18.0%*,93.5%*,82.0%*,i,
CCNc1cc(N2CCNCC2)ccc1[N+](=O)[O-],i,i,-5.69*,i,35*,-214.5%*,i,-34.5%*,37.5%*,i,i,
Clc1ccc2c(c1)C(c1ccccc1Cl)=NCc1nnc(N3CCN(CCSc4ccccc4)CC3)n1-2,i,i,i,i,i,nt,nt,nt,nt,nt,nt,
CN1CC(C(=O)c2ccc(Cl)cc2)C(c2ccc(N(C)C)cc2)C1 (stereo unspecified),i,i,-6.46*,i,i,i,i,i,50.0%*,50.5%*,i,
COc1cc(OC)c(OC)cc1CNCCc1ccc(OC)c(OC)c1,i,i,i,i,i,nt,nt,nt,nt,nt,nt,
CCOC(=O)c1c(N)n(CCN2CCCCC2)c2nc3ccccc3nc12,i,i,-5.87*,i,i,-135.0%*,i,-28.0%*,56.0%*,56.5%*,i,
Cc1cc(NCCN)nc2ccccc12,i,i,i,i,28*,nt,nt,nt,nt,nt,nt,
O=P(O)(Oc1ccccc1)OC(c1ccccc1)C(F)(F)C(F)(F)F (stereo unspecified),i,i,i,i,i,nt,nt,nt,nt,nt,nt,
CC/C(=N\Nc1ccccc1)c1c(O)n(-c2ccc(OC)cc2)c(=O)[nH]c1=O,i,i,i,i,i,nt,nt,nt,nt,nt,nt,
CN1CCN(CCC(C#N)(c2ccccc2)c2ccccc2)CC1,i,i,-7.24*,i,i,nt,nt,nt,nt,i,nt,TRPC4 sel inh 2=i;TRPC4 spec=2.6%*;HEK293 MPD ctr 2-1=15.0%*;HEK293 MPD ctr-1=7.2%*
C[C@H](NC(=O)CCC(=O)N1C[C@H]2C[C@H](C1)c1cccc(=O)n1C2)c1ccccc1,i,i,i,i,i,nt,nt,nt,nt,nt,nt,
CCOc1cccc(=NC2CCCCC2)c2c(C)n(C)c(C)c12,i,i,-7.5*,i,i,nt,nt,nt,nt,i,i,TRPC4 sel inh 2=50.5%*;TRPC4 spec=6.9%*;HEK293 MPD ctr 2-1=-69.0%*;HEK293 MPD ctr-1=i
Cc1cccc(CN2CCCC(C(=O)c3ccc(C(F)(F)F)cc3)C2)n1 (stereo unspecified),i,i,i,i,i,nt,nt,nt,nt,nt,nt,
COc1cc2c(cc1OC)-c1c(OC)c(OC)cc3c1[C@H](C2)[N+](C)(C)CC3,i,i,-8.59*,i,i,-404.5%*,63.0%*,-69.0%*,63.5%*,59.5%*,i,
CCCCn1c(C)c(C(=O)OCC)c2c(CN3CCCC3)c(O)ccc21,i,i,-5.44*,i,i,i,i,i,58.5%*,47.5%*,i,
COc1cc(OC)c(OC)cc1CNCCc1cccc(F)c1,i,i,i,i,i,nt,nt,nt,nt,nt,nt,
Cc1ccccc1CCNCc1ccc(Br)cc1,i,i,i,i,i,nt,nt,nt,nt,nt,nt,
O=C(Cn1ncn2c(cc3cc(F)ccc32)c1=O)N1CCC2(CC1)OCCO2,i,i,i,i,i,nt,nt,nt,nt,nt,nt,
CCc1ccc(CN2CCCC(C(=O)c3sccc3C)C2)o1 (stereo unspecified),i,i,i,-8*,i,nt,nt,nt,nt,nt,nt,
CCN(CC)C(=O)c1ccc2c(c1)C1C=CCC1C(C(=O)O)N2 (stereo unspecified),i,i,i,i,i,nt,nt,nt,nt,nt,nt,
Cc1cccc(CCNCc2cc3cccc(C)c3[nH]c2=O)c1,i,i,-10.1*,i,i,nt,nt,nt,nt,102.4%*,i,TRPC4 sel inh 2=15.0%*;TRPC4 spec=-12.9%*;HEK293 MPD ctr 2-1=25.0%*;HEK293 MPD ctr-1=i
COP(=O)(C#Cc1ccccc1)C(O)c1ccc(Br)cc1 (stereo unspecified),i,i,i,i,i,nt,nt,nt,nt,nt,nt,
Cc1cc(C)[n+](CCCC[n+]2c(C)cc(C)cc2C)c(C)c1,i,i,-8.89*,i,i,-437.5%*,98.5%*,-70.5%*,59.0%*,66.0%*,i,
CC(C)(C)C(=O)OC[N+](C)(C)CCOC(=O)C(O)(c1ccccc1)C1CCCC1 (stereo unspecified),i,i,-5.6*,i,i,i,83.0%*,i,i,86.0%*,i,
